Laboratory results taken from ChEMBL document CHEMBL1132613 (J Med Chem, 1999).
“And” between values parts separate entries of the source, which are not always exact repeats. Equal entries are not always repeated.

Assays:
[1] = system: Rattus norvegicus; test: Percentage of animals failing to emit 50 lever presses within 15 min in […] trained rats at a compound dose of 8 mg/kg; format: functional
Outline: (§1)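 Two-lever drug discrimination in male Sprague–Dawley rats (200–220 g at start), trained against saline on LSD tartrate (0.08 mg/kg), DOI HCl (0.4 mg/kg) or LY293284 (0.025 mg/kg). FR50 food-pellet reinforcement, levers counterbalanced, 15-min sessions at 22–24 °C. %D is the share of tested rats not completing 50 lever presses within 15 min.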

[2] = system: Rattus norvegicus; test: Percentage of animals emitting >80% of lever presses in […] trained rats at a compound dose of 6.32 uM/Kg; format: functional
Outline: (§2)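 Male Sprague–Dawley rats (200–220 g) in a two-lever, FR50 food-reinforced task. Rats were trained to discriminate saline from LSD tartrate (0.08 mg/kg), DOI HCl (0.4 mg/kg) or LY293284 (0.025 mg/kg) in 15-min sessions. %SDL is the share of rats making over 80% of presses on the drug lever. %D is the share failing to make 50 presses within 15 min. ED50 by Litchfield–Wilcoxon log-probit.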

[3] = system: Rattus norvegicus; test: Percentage of animals failing to emit 50 lever presses within 15 min in DOI trained rats at a compound dose of 8 mg/kg; format: functional; outline: as §2
[4] = system: Rattus norvegicus; test: Percentage of animals emitting >80% of lever presses in […] trained rats at a compound dose of 12.6 uM/Kg; format: functional; outline: as §2
[5] = system: Rattus norvegicus; test: Percentage of animals emitting >80% of lever presses in LSD trained rats at a compound dose of 25.3 uM/Kg; format: functional; outline: as §2
[6] = system: Rattus norvegicus; test: Percentage of animals failing to emit 50 lever presses within 15 min in LSD trained rats at a compound dose of 4.0 mg/kg; format: functional; outline: as §1
[7] = system: Rattus norvegicus; test: Percentage of animals emitting >80% of lever presses in DOI trained rats at a compound dose of 12.6 uM/Kg; format: functional; outline: as §2
[8] = system: Rattus norvegicus; test: Percentage of animals emitting >80% of lever presses in DOI trained rats at a compound dose of 25.3 uM/Kg; format: functional; outline: as §2
[9] = target: T1, 5-hydroxytryptamine receptor 2C (Homo sapiens, UniProt P28335); test: Compound was tested for the displacement of [125I]DOI from cloned human 5-hydroxytryptamine 2C receptor
T1 sequence (P28335 whole entry): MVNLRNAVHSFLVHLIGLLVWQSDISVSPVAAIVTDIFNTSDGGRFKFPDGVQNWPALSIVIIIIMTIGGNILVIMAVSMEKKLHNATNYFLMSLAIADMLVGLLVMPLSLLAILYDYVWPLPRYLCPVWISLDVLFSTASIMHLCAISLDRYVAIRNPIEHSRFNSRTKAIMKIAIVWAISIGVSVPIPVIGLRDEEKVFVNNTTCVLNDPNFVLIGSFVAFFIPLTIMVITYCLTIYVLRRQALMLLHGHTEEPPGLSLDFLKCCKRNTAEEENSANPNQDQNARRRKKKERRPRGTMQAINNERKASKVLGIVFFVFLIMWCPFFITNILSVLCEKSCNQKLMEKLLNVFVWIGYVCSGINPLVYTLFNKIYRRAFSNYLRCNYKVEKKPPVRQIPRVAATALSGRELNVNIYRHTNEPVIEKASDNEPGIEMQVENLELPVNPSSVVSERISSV
Outline: (§3)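 Membranes from AV12 hamster fibroblasts stably expressing human 5-HT2A or 5-HT2C. [125I]DOI was about 0.07–0.15 nM final. Buffer was 50 mM Tris-HCl pH 7.4 with 10 μM pargyline, 9.75 mM MgCl2, 0.5 mM Na2-EDTA and 0.1% Na ascorbate. Incubation was 30 min at 37 °C with about 40 μg protein (2A) or 30 μg (2C). Nonspecific binding used 1 μM ketanserin (2A) or 10 μM mianserin (2C). Read by gamma counting; sigmoid nonlinear regression.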

[10] = system: Rattus norvegicus; test: Percentage of animals emitting >80% of lever presses in […] trained rats at a compound dose of 50.6 uM/Kg; format: functional; outline: as §2
[11] = system: Rattus norvegicus; test: Percentage of animals failing to emit 50 lever presses within 15 min in […] trained rats at a compound dose of 4 mg/kg; format: functional; outline: as §1
[12] = system: Rattus norvegicus; test: Percentage of animals failing to emit 50 lever presses within 15 min in LSD trained rats at a compound dose of 8.0 mg/kg; format: functional; outline: as §1
[13] = target: 5-hydroxytryptamine receptor 2A (Homo sapiens, UniProt P28223); test: Compound was tested for the displacement of [125I]DOI from cloned human 5-hydroxytryptamine 2A receptor; outline: as §3
5-hydroxytryptamine receptor 2A, sequence (P28223 whole entry): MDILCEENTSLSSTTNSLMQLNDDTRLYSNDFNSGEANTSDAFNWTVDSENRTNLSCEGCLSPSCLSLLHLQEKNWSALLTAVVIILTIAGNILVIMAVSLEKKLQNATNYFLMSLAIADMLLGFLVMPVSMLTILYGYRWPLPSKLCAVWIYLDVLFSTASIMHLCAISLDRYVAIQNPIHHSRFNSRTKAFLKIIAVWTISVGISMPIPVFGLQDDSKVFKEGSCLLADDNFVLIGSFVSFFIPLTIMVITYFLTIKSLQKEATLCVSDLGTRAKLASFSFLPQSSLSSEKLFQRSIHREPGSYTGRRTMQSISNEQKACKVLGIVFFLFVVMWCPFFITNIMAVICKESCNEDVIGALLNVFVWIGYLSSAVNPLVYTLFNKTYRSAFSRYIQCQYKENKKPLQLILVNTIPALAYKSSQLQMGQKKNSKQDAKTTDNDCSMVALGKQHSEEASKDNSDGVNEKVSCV

[14] = system: Rattus norvegicus; test: Percentage of animals failing to emit 50 lever presses within 15 min in LSD trained rats at a compound dose of 16 mg/kg; format: functional; outline: as §2
[15] = system: Rattus norvegicus; test: Percentage of animals emitting >80% of lever presses in DOI trained rats at a compound dose of 50.6 uM/Kg; format: functional; outline: as §2
[16] = system: Rattus norvegicus; test: Percentage of animals failing to emit 50 lever presses within 15 min in DOI trained rats at a compound dose of 16 mg/kg; format: functional; outline: as §2
[17] = system: Rattus norvegicus; test: Percentage of animals failing to emit 50 lever presses within 15 min in […] trained rats at a compound dose of 2 mg/kg; format: functional; outline: as §1
[18] = system: Rattus norvegicus; test: Percentage of animals emitting >80% of lever presses in LSD trained rats at a compound dose of 6.32 uM/Kg; format: functional; outline: as §2
[19] = system: Rattus norvegicus; test: Percentage of animals failing to emit 50 lever presses within 15 min in […] trained rats at a compound dose of 16 mg/kg; format: functional; outline: as §1
[20] = system: Rattus norvegicus; test: Percentage of animals failing to emit 50 lever presses within 15 min in LSD trained rats at a compound dose of 2.0 mg/kg; format: functional; outline: as §2
[21] = target: T2, 5-hydroxytryptamine receptor 1A (Rattus norvegicus, UniProt P19327); test: Compound was tested for the displacement of [3H]-8-OH- DPAT from rat brain 5-hydroxytryptamine 1A receptor
T2 sequence (P19327 whole entry): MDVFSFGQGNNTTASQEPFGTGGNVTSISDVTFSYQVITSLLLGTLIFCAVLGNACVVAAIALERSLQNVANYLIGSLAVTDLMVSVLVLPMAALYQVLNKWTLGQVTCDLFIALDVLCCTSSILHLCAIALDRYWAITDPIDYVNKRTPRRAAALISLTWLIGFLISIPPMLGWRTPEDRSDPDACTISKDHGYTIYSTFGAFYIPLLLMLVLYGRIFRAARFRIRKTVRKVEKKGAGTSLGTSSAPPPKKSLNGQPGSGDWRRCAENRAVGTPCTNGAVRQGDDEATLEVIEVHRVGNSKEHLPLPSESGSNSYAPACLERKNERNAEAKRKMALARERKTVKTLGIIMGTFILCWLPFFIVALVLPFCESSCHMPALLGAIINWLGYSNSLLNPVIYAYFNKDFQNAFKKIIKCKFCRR
Outline: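 Pooled rat hippocampal membranes were preincubated at 37 °C. Buffer was 50 mM Tris HCl pH 7.4 with 0.5 mM Na2EDTA, 10 mM MgCl2, 0.1% Na ascorbate and pargyline. 200–400 μg protein was incubated with [3H]-8-OH-DPAT for 15 min at 37 °C, then GF/C filtered and scintillation counted. Nonspecific binding was defined with 10 μM 5-HT. Triplicate tubes.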

[22] = system: Rattus norvegicus; test: Percentage of animals emitting >80% of lever presses in LSD trained rats at a compound dose of 50.6 uM/Kg; format: functional; outline: as §2
[23] = system: Rattus norvegicus; test: Percentage of animals failing to emit 50 lever presses within 15 min in DOI trained rats at a compound dose of 4 mg/kg; format: functional; outline: as §2
[24] = system: Rattus norvegicus; test: Percentage of animals emitting >80% of lever presses in LSD trained rats at a compound dose of 12.6 uM/Kg; format: functional; outline: as §2
[25] = target: 5-hydroxytryptamine receptor 2B (Homo sapiens, UniProt P41595); test: Compound was tested for the displacement of [3H]5-HT from cloned human 5-hydroxytryptamine 2B receptor
5-hydroxytryptamine receptor 2B, sequence (P41595 whole entry): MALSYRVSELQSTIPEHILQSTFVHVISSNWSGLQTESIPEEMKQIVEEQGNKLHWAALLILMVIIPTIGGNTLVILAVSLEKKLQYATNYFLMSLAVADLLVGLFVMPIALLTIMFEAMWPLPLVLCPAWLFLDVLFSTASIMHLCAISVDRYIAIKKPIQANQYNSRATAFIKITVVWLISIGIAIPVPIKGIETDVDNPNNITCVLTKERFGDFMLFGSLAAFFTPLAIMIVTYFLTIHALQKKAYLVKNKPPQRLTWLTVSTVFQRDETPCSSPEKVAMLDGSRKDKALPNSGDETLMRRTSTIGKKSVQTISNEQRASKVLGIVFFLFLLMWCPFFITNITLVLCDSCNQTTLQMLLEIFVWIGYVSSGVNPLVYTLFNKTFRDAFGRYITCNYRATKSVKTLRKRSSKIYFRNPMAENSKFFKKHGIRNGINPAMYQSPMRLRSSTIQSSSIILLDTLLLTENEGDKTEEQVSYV
Outline: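 Membranes from AV12 cells stably expressing human 5-HT2B, 100–150 μg protein. [3H]-5-HT was about 2 nM (1.7–2.5 nM) final. Buffer was 50 mM Tris pH 7.4 with 3 mM CaCl2, 10 μM pargyline and 0.1% ascorbic acid. Drug dilutions spanned 6 log units. Incubation was 15 min at 37 °C. Nonspecific binding used 10 μM 5-HT or 1-NP. PEI-soaked GF/B filtration, scintillation counting, triplicate, sigmoid nonlinear regression.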

[26] = system: Rattus norvegicus; test: Percentage of animals emitting >80% of lever presses in […] trained rats at a compound dose of 25.3 uM/Kg; format: functional; outline: as §2
[27] = system: Rattus norvegicus; test: Percentage of animals failing to emit 50 lever presses within 15 min in rats at a compound dose of 0.2 mg/kg; format: functional; outline: as §1
[28] = system: Rattus norvegicus; test: Percentage of animals emitting >80% of lever presses in rats at a compound dose of 0.56 uM/Kg; format: functional; outline: as §2
[29] = system: Rattus norvegicus; test: Percentage of animals emitting >80% of lever presses in rats at a compound dose of 0.28 uM/Kg; format: functional; outline: as §2
[30] = system: Rattus norvegicus; test: Percentage of animals failing to emit 50 lever presses within 15 min in rats at a compound dose of 0.1 mg/kg; format: functional; outline: as §1
[31] = system: Rattus norvegicus; test: Percentage of animals failing to emit 50 lever presses within 15 min in rats at a compound dose of 0.4 mg/kg; format: functional; outline: as §1
[32] = system: Rattus norvegicus; test: Percentage of animals emitting >80% of lever presses in rats at a compound dose of 1.12 uM/Kg; format: functional; outline: as §2
[33] = target: 5-hydroxytryptamine receptor 2A (Rattus norvegicus) (UniProt P14842); test: Efficacy against 5-hydroxytryptamine 2A receptor; format: functional
5-hydroxytryptamine receptor 2A (Rattus norvegicus), sequence (P14842 whole entry): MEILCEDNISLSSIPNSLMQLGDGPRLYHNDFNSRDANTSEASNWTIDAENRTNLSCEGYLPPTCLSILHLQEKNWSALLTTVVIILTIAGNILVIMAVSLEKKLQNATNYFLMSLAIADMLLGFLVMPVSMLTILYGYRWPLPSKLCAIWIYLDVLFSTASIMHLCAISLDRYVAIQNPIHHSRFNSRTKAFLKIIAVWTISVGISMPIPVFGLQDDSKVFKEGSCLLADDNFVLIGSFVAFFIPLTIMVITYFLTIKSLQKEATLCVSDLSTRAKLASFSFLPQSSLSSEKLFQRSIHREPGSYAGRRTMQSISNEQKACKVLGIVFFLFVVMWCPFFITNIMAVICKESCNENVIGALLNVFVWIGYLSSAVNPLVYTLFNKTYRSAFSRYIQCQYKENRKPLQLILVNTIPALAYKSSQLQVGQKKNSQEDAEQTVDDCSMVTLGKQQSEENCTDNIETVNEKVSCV

CN(C)CCc1c[nH]c2ccsc12
D [1]: 22% | SDL [2]: 50% | D [3]: 78% | SDL [4]: 57% | SDL [5]: 12.5% | D [6]: 22% | SDL [7]: 37.5% | SDL [8]: 0% | Ki [9]: 0.064 µM | SDL [10]: 83% | D [11]: 30% | D [12]: 36% | Ki [13]: 0.276 µM | D [14]: 62.5% | SDL [15]: 0% | D [16]: 62.5% | D [17]: 8% | SDL [18]: 0% | D [19]: 0% | D [20]: 25% | Ki [21]: 0.076 µM | SDL [22]: 0% | D [23]: 11% | SDL [24]: 43% | Ki [25]: 0.214 µM | SDL [26]: 71%

COc1cc(CC(C)N)c(OC)cc1I (stereo not drawn)
D [27]: 10% | SDL [28]: 89% | SDL [29]: 56% | D [30]: 0% | D [31]: 0% | SDL [32]: 100% | ED50 [33]: 0.3 µmol.kg-1 and 0.11 mg/kg
